Assay [1] is described as follows: inhibitors of TNFa-induced NFkB p65 translocation, primary screen, imaging, HUVEC, MLSMR starter and 10KST1 sets (AID 438).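 Also: compound added about 3h40 before a 20 min TNFalpha stimulation.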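 As to inhibition: signal is the nuclear over cytoplasmic p65 intensity ratio per well.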 Particulars: HUVEC TNFa-induced p65 nuclear translocation; cell count: measured here: nuclei count (cytotoxicity indicator), at 2.08 µM; inhibition: at 2 µM, stronger effect = higher value, 0% TNFa-plus-vehicle, 100% no-TNFa wells.
The nature of assay [2]: inhibitors of E-selectin induction by TNFa, primary screen, imaging, HUVEC, immunofluorescence, MLSMR starter and 10KST1 sets (AID 487;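 active = visually confirmed hit in the image check and inhibition above 20%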;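 as to inhibition: signal is fraction of cell area covered by stained E-selectin grains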;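 as to nuclei count: 100% = median nuclei count of all wells on the same plate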). Particulars: HUVEC TNFalpha-induced E-selectin immunofluorescence imaging, at 2 µM; inhibition: stronger effect = higher value; nuclei count: measured here: cell number, toxicity.
Assay [3] is described as follows: DUSP6 inhibitors restoring Erk phosphorylation by chemical complementation, primary imaging in DUSP6-transfected HeLa (AID 609;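 active = compounds giving at least 50% inhibition in the cell-based MKP-3 phosphatase rescue imaging test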;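 as to inhibition: phospho-Erk level distribution per well compared with pooled transfected vehicle control wells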). The note with it: HeLa MKP-3 transfected, phospho-Erk imaging KS statistic, at 10 µM, cells stimulated with TPA for 15 min.
Assay [4] concerns the target Dual specificity protein phosphatase 6 (Homo sapiens) (UniProt Q16828). Described as above. Particulars: HeLa MKP-3 transfected, phospho-Erk imaging KS statistic; at 10 µM; stronger effect = higher value; cells stimulated with TPA for 15 min.
The target of assay [5] is Voltage-gated potassium channel subunit beta-2 (Rattus norvegicus) (UniProt P62483). The experiment in a line: KvBeta enzyme negative modulators, primary screen, biochemical, NADPH fluorescence (AID 622;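 active = fluorescence slope higher than the sample average by over 3 SD, cut at about -0.22 in these data, passing the limit was not always enough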;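 also: slope of raw intensity against log time taken from 70 to 1610 s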). The note with it: recombinant KvBeta, 4-cyanobenzaldehyde reduction, at 10 µM, stronger effect = higher value.
Assay [6] has the same target. The experiment in a line: KvBeta positive modulators, primary screen, biochemical, NADPH fluorescence (AID 623;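 active = NADPH fluorescence slope more negative than the mean of all samples by about 3 SD, 99.7% confidence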;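 also: fluorescence intensity change per second fitted from 20 to 320 s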). Particulars: Recombinant KvBeta, NADPH fluorescence decrease slope, 10 min; at 10 µM; stronger effect = lower value.
Assay [7] concerns the target Alpha-2C adrenergic receptor (Homo sapiens) (UniProt P18825). The experiment in a line: modulators of alpha2C/GIRK thallium flux, primary screen, cell-based, HEK293 alpha2C/GIRK1/2 (AID 624;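 active = fluorescence slope after compound addition differing from the mean of all screened samples at 99.7% confidence, in either direction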;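 also: slope of fluorescence ratio to pre-addition baseline per second over 15 to 24 s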). The note with it: thallium flux BTC fluorescence, at 10 µM, actives lie on both sides.
Assay [8] can be described thus: inhibitors of larval lipid processing in zebrafish, primary screen, whole organism, PED6 fluorescence, gall bladder and intestine (AID 686;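 active = a full or partial loss of lipid-probe fluorescence in the fish gall bladder, intestine or both, judged by eye; inactive = no fluorescence loss, or compound toxic to the fish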;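 also: larvae 5 to 7 days old with five fish per well; signal comes from phospholipase A2 cleavage of quenched PED6 carried via bile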). The note with it: Zebrafish larvae PED6 lipid processing, fluorescence scoring; screened at 20 µM (by protocol). The gist of the method: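 System: live zebrafish larvae aged 5-7 days, whole organism; measure: graded gall bladder and intestinal fluorescence inhibition per well; incubation: overnight exposure; reagent: ingested quenched lipid PED6 at 100 nM; signal: By-eye fluorescence microscopy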

The nature of assay [9]: inhibitors of Chlamydomonas gravitaxis, primary screen, whole organism, Chlamydomonas reinhardtii, WT vs cilia-less mutant, absorbance, 96-well (AID 463189;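 active = inhibition at or above 50% relative to wild type and mutant plate controls; inactive = inhibition below 50%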;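 also: 0% = wild type cc124 cells in DMSO and 100% = ciliumless bld1 mutant cells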). The note with it: OD600 absorbance, 2 days, at 10 µM, stronger effect = higher value.
The mark [10] stands for this setting: measured here: cell density z-score.
Setting [11] is: measured here: nuclear c-Myc green intensity z-score.
Setting [12] is: measured here: nuclear pErk red intensity z-score, stronger effect = higher value.

The source made the active and inactive calls.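 The calls were made as follows, unless noted: active = inhibition above 20% together with a positive visual image hit; inconclusive = visual image hit but inhibition not above 20%; inactive = no visual image hit.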

Chain of Alpha-2C adrenergic receptor (Homo sapiens) (P18825 whole entry, looked up): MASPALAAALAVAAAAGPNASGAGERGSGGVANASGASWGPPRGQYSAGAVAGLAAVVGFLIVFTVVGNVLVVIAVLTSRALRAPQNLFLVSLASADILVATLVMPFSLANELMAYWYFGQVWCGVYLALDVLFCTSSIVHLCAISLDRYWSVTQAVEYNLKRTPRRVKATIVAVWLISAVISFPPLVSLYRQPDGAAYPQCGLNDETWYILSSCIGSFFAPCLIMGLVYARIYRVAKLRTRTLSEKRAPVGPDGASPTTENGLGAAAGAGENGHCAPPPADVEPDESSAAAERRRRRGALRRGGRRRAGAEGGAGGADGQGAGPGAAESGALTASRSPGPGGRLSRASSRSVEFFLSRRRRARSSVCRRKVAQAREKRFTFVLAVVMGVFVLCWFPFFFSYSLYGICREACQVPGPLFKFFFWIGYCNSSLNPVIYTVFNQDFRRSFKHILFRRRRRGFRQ
Chain of Voltage-gated potassium channel subunit beta-2 (Rattus norvegicus) (P62483 whole entry, looked up): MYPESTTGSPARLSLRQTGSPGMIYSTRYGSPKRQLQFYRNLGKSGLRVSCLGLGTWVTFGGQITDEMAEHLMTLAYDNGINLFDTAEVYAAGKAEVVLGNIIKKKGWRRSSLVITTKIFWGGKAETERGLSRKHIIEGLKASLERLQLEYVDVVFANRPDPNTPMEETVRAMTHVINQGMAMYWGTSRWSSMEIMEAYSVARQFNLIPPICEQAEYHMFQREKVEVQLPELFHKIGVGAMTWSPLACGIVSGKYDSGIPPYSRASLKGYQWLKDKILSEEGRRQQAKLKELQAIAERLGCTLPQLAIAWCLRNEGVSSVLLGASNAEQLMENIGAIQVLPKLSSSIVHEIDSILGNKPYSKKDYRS
Chain of Dual specificity protein phosphatase 6 (Homo sapiens) (Q16828 whole entry, looked up): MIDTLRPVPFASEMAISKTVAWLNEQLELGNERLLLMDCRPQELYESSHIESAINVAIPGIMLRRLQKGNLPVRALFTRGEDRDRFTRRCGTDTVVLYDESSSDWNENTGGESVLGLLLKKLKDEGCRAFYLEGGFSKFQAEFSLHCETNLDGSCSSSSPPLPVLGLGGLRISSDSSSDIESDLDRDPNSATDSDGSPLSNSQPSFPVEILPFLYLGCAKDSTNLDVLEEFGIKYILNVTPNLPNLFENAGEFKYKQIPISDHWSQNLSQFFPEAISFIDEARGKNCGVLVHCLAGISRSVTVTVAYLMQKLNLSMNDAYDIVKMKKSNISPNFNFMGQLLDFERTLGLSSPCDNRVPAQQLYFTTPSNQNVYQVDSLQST

Turning to `CCOC(=O)C1=C(c2ccccc2)NC(SCC(=O)Nc2ccccc2C)=C(C#N)C1c1ccco1` (centres undefined), in assay [1], the cell count stood at 433. Besides, the inhibition was -4.2% (inactive) in assay [1], -136% (inactive) in assay [2], -0.159% (inactive) in [4] and 0.63% (inactive) in [9]. This molecule returned a nuclei count in assay [2] of 166%. For the same molecule, the z-score is -0.18 in assay [3] (setting [10]), -0.317 in assay [3] (setting [11]) and -0.0556 in assay [3] (setting [12]). In assay [5], the fluorescence slope is -0.408 (inactive). Moreover, the NADPH fluorescence slope in assay [6] was -6.1e-05 (inactive). Also, the slope in assay [7] was 0.0072 (inactive). Besides, in assay [8], the molecule was classed as inactive.

In the case of `CNS(=O)(=O)c1cccc2nsnc12`, the cell count in assay [1] is 592. The inhibition in [1] is -20.7% (inactive); in assay [2], -98.5% (inactive); in [4], -15% (inactive); in [9], 11.1% (inactive). The molecule further registered a nuclei count in assay [2] of 141%. Further, the z-score was -1.23 in assay [3] (setting [10]), 0.529 in assay [3] (setting [11]) and 1.87 in assay [3] (setting [12]). Also, in assay [5], the fluorescence slope is -0.51 (inactive). For the same molecule, the NADPH fluorescence slope in assay [6] is -3.5e-05 (inactive). In assay [7], the slope was 0.005 (inactive). Also, in [8], the molecule was classed as inactive.

As to `CCN(CC)C(=O)CN(C#N)c1nc(NC(C)C)nc(NC(C)C)n1`, the cell count in [1] came out at 594. The inhibition was 5.2% (inactive) in [1], -48.7% (inactive) in assay [2], 5.65% (inactive) in assay [4] and 31.8% (inactive) in assay [9]. Also, in assay [2], the nuclei count was determined as 173%. The z-score was 0.0403 in assay [3] (setting [10]), 2.22 in assay [3] (setting [11]) and -0.0328 in [3] (setting [12]). In addition, the fluorescence slope in assay [5] is -0.213 (inactive). In addition, in [6], the NADPH fluorescence slope is 8.9e-06 (inactive). Further, in assay [7], the slope is 0.00592 (inactive). In addition, in [8], the molecule was classed as inactive.

For `COC(=O)C1=C(C)N=C2SC(C)C(=O)N2C1c1cccc(F)c1` (centres undefined), the cell count in assay [1] was 346. Further, the inhibition in [1] was -0.4% (inactive); in [2], -96.3% (inactive); in assay [4], 12.3% (inactive); in assay [9], -8.16% (inactive). Further, in assay [2], the nuclei count was 129%. Besides, the z-score in [3] (setting [10]) was 0.762; in assay [3] (setting [11]), -0.181; in assay [3] (setting [12]), -0.313. The fluorescence slope in assay [5] is -0.485 (inactive). In addition, the NADPH fluorescence slope in assay [6] is -4.6e-05 (inactive). Further, in assay [7], the slope is 0.00444 (inactive). Further, the molecule was classed as inactive in assay [8].

`CN(C)c1nc2sc3c(c2c(=O)n1C)CC(C)(C)OC3`: in assay [1], the cell count was 651. Besides, the inhibition was -12.1% (inactive) in assay [1], -452% (inactive) in [2], -0.159% (inactive) in assay [4] and 157% (active) in assay [9]. The same molecule registered a nuclei count in [2] of 185%. Moreover, the values for the z-score in assay [3] (setting [10]), in assay [3] (setting [11]) and in [3] (setting [12]) were -0.36, 0.198 and 1, respectively. Besides, the fluorescence slope in assay [5] is -0.514 (inactive). Besides, in [6], the NADPH fluorescence slope was -4.6e-05 (inactive). For the same molecule, the slope in assay [7] was 0.00471 (inactive). Further, the result in [8] was inactive.

As to `CCOC(=O)COn1c(=O)c(-c2ccco2)[n+]([O-])c2ccccc21`, the cell count in assay [1] was 534. Moreover, the inhibition in assay [1] is 1.6% (inactive); in assay [2], 3.6% (inactive); in assay [4], 8.76% (inactive); in assay [9], 34.2% (inactive). Further, the nuclei count in [2] came out at 130%. The z-score in assay [3] (setting [10]) was 2.03; in assay [3] (setting [11]), 1.19; in assay [3] (setting [12]), -0.23. In addition, the fluorescence slope in assay [5] is -0.283 (inactive). Further, the NADPH fluorescence slope in assay [6] was -1.2e-05 (inactive). Moreover, the slope in assay [7] is 0.00422 (inactive). In addition, the molecule was called inactive in assay [8].

Take `COc1ccc(/C=C/C2=NC(=C\N(C)C)/C(=O)O2)cc1`: the cell count in assay [1] was found to be 558. For the same molecule, the inhibition was 0.1% (inactive) in [1], -26.3% (inactive) in [2], 5.26% (inactive) in [4] and -3.9% (inactive) in assay [9]. In addition, the nuclei count in assay [2] turned out to be 155%. The results for the z-score in assay [3] (setting [10]), in assay [3] (setting [11]) and in assay [3] (setting [12]) were -0.557, 0.899 and -1.61, respectively. Besides, in assay [5], the fluorescence slope was -0.303 (inactive). The NADPH fluorescence slope in assay [6] was 4.9e-06 (inactive). For the same molecule, the slope in assay [7] was 0.00517 (inactive). The call in assay [8] was inactive.

Turning to `CCCOC(=O)CSC1=C(C#N)C(c2ccccc2OCC)C(C#N)C(=O)N1` (centres undefined), the cell count in [1] worked out at 487. In addition, the inhibition in assay [1] was -1.9% (inactive); in assay [2] it was -37.3% (inactive); in assay [4], 7.48% (inactive); in assay [9], -14.4% (inactive). This molecule yielded a nuclei count in assay [2] of 101%. Moreover, the z-score is 0.769 in assay [3] (setting [10]), -0.531 in assay [3] (setting [11]) and 1.5 in [3] (setting [12]). Further, the fluorescence slope in assay [5] is -0.499 (inactive). Further, in [6], the NADPH fluorescence slope is -0.000121 (inactive). Further, the slope in assay [7] was 0.00584 (inactive). In addition, the molecule was classed as inactive in assay [8].

Take `Brc1ccc(-c2cnc3n2CCCC3)cc1`: the cell count in [1] came to 363. In addition, the inhibition in [1] is -4.2% (inactive); in [2] it was -15.9% (inactive); in [4], 5.65% (inactive); in assay [9] it was 142% (active). The molecule further returned a nuclei count in [2] of 108%. The values for the z-score in [3] (setting [10]), in assay [3] (setting [11]) and in [3] (setting [12]) were 0.187, 2.77 and -1.27, respectively. Further, in assay [5], the fluorescence slope was -0.46 (inactive). Also, the NADPH fluorescence slope in assay [6] is -0.000301 (inactive). Besides, the slope in assay [7] was 0.00468 (inactive). Moreover, in assay [8], the outcome was inactive.

Regarding `CC(C)C(C(=O)Nc1ncn[nH]1)N1C(=O)c2ccccc2C1=O` (centres undefined), the cell count in [1] amounted to 520. For the same molecule, the inhibition is -7% (inactive) in [1], -28.4% (inactive) in assay [2], -4.27% (inactive) in assay [4] and 0.44% (inactive) in assay [9]. For the same molecule, the nuclei count in [2] was found to be 121%. In addition, the z-score in assay [3] (setting [10]) is -1.38; in assay [3] (setting [11]), 0.141; in assay [3] (setting [12]), 1.7. For the same molecule, the fluorescence slope in assay [5] is -0.47 (inactive). Also, in assay [6], the NADPH fluorescence slope is -7.2e-06 (inactive). Moreover, in assay [7], the slope is 0.0054 (inactive). For the same molecule, the call in assay [8] was inactive.

With `CCOC(=O)CSc1nc2sc3c(c2c(=O)[nH]1)CC(C)(C)OC3`, the cell count in assay [1] was 583. The inhibition in [1] is -40.2% (inactive); in assay [2] it was 18.3% (inactive); in [4], 7.48% (inactive); in assay [9], -8.53% (inactive). For the same molecule, the nuclei count in [2] turned out to be 123%. The z-score in [3] (setting [10]) is -1.86; in assay [3] (setting [11]), 1.97; in assay [3] (setting [12]) it was -0.11. Further, the fluorescence slope in assay [5] was -0.519 (inactive). Further, the NADPH fluorescence slope in assay [6] is -0.000112 (inactive). In assay [7], the slope was 0.0047 (inactive). The outcome in [8] was inactive.

For the molecule `O=C(NCc1ccco1)c1ccc(=O)oc1`, the cell count in assay [1] turned out to be 352. Further, the inhibition in assay [1] is -6% (inactive); in [2] it was -89.9% (inactive); in assay [4], 23.4% (inactive); in [9], 2.62% (inactive). Further, the nuclei count in assay [2] turned out to be 167%. The z-score is 0.958 in assay [3] (setting [10]), 0.118 in [3] (setting [11]) and -1.31 in assay [3] (setting [12]). Also, the fluorescence slope in assay [5] was -0.471 (inactive). Besides, the NADPH fluorescence slope in assay [6] was -0.000178 (inactive). In assay [7], the slope is 0.00508 (inactive). For the same molecule, the outcome in [8] was inactive.

For the molecule `COc1ccccc1C(=O)NC(=Nc1nc2ccccc2o1)NC(=O)c1ccccc1OC`, the cell count in [1] was determined as 511. Also, the inhibition in [1] was -2.8% (inactive); in [2], 0.2% (inactive); in [4], -2.91% (inactive); in assay [9], -7.36% (inactive). This molecule showed a nuclei count in assay [2] of 100%. Further, the z-score in [3] (setting [10]) was -1.24; in assay [3] (setting [11]), -0.586; in [3] (setting [12]) it was 0.38. Besides, the fluorescence slope in [5] was -0.572 (inactive). Further, the NADPH fluorescence slope in [6] is -9.6e-05 (inactive). Further, the slope in assay [7] was 0.0126 (inactive). For the same molecule, the result in assay [8] was inactive.
